Ki and inhibition data for 15 molecules are collected here from ChEMBL document CHEMBL2311331, “Selective and potent adenosine A3 receptor antagonists by methoxyaryl substitution on the N-(2,6-diarylpyrimidin-4-yl)acetamide scaffold” (Eur J Med Chem, 2013).

One assay concerns the target T1, Adenosine receptor A3 (Homo sapiens, UniProt P0DMS8).
T1 sequence (P0DMS8 whole entry): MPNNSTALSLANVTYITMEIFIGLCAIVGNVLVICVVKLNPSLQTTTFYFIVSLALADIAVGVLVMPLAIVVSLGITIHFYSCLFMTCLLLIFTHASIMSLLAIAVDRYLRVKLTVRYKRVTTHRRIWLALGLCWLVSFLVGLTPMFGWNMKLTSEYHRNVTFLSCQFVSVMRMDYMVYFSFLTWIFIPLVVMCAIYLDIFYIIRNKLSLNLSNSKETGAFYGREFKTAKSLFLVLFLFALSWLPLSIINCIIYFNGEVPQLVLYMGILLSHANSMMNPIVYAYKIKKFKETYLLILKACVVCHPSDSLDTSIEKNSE
The assay can be described thus: Displacement of [3H]NECA from human adenosine A3 receptor expressed in human HeLa cells. It counts as cell-based. On the technique in general: Loss of bound radioactivity is the signal in a displacement assay; it reports binding, not function.

Assay [1] addresses T2, Adenosine receptor A2b (Homo sapiens) (UniProt P29275).
T2 sequence (whole entry): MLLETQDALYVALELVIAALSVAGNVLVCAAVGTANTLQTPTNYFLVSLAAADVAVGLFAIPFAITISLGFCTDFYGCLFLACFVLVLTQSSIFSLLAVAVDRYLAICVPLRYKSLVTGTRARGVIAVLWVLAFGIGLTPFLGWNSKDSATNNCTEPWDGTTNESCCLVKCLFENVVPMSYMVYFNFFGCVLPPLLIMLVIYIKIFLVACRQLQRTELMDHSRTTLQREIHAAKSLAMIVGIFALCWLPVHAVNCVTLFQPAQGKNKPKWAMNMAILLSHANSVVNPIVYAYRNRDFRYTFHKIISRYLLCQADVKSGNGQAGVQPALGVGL
The assay can be described thus: Displacement of [3H]DPCPX from human adenosine A2B receptor expressed in HEK-293 cells at 1 uM. It counts as cell-based. As to conditions: HEK293. The method in brief: (§1)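 Specific radioligand binding measured in the presence of a single test concentration, 1 µM, at each receptor/cell system (A1 CHO with [3H]DPCPX; A2A HeLa with triazolotriazine phenol tracer; A2B HEK-293 with [3H]DPCPX; A3 HeLa with [3H]NECA). Reported as percent displacement of specific binding, n = 2.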

Assay [2] addresses T3, Adenosine receptor A2a (Homo sapiens, UniProt P29274). The assay can be described thus: Displacement of [3H]4-(2-[7-Amino-2-(2-furyl) [1,2,4]triazolo[2,3-alpha] [1,3,5]triazin-5-ylamino]ethyl)phenol from human adenosine A2A receptor expressed in human HeLa cells at 1 uM. Type of assay: cell-based. The method in brief:
as §1

Assay [3] concerns the target T4, Adenosine receptor A1 (Homo sapiens) (UniProt P30542).
T4 sequence (whole entry): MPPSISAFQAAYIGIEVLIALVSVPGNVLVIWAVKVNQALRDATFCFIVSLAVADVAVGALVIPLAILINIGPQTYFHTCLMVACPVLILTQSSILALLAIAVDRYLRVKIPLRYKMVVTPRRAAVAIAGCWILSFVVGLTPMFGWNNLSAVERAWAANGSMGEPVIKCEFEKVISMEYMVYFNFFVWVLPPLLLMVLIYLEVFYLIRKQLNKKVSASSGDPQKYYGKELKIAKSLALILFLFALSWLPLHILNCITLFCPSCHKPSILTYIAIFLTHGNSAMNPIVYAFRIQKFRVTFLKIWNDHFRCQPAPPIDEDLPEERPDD
Briefly: Displacement of [3H]DPCPX from human adenosine A1 receptor expressed in CHO cells at 1 uM. It counts as cell-based. A digest of the protocol: as §1

The target of assay [4] is T5, Adenosine receptor A3 (Homo sapiens) (UniProt P0DMS8).
T5 sequence (whole entry): T1 sequence (P0DMS8 whole entry)
The assay can be described thus: Displacement of [3H]NECA from human adenosine A3 receptor expressed in human HeLa cells at 1 uM. It counts as cell-based. The method in brief:
as §1

A further assay has as its target T6, Adenosine receptor A1 (Homo sapiens, UniProt P30542).
T6 sequence (P30542 whole entry): T4 sequence (whole entry)
The assay can be described thus: Displacement of [3H]DPCPX from human adenosine A1 receptor expressed in CHO cells. Type of assay: cell-based.

The target in the next assay is T7, Adenosine receptor A2b (Homo sapiens, UniProt P29275).
T7 sequence (P29275 whole entry): T2 sequence (whole entry)
Briefly: Displacement of [3H]DPCPX from human adenosine A2B receptor expressed in HEK-293 cells. It counts as cell-based, HEK293.

The target in assay [5] is T3, Adenosine receptor A2a. The assay can be described thus: Displacement of [3H]4-(2-[7-Amino-2-(2-furyl) [1,2,4]triazolo[2,3-alpha] [1,3,5]triazin-5-ylamino]ethyl)phenol from human adenosine A2A receptor expressed in human HeLa cells. It counts as cell-based.

Usually Ki stands for the equilibrium dissociation constant of an inhibitor or competing ligand from its target. The low end stands for higher affinity, the high end for lower affinity. In general, inhibition refers to the share of the control response that was lost under treatment. High values mean a response far below the control, low ones a response near the control.

T3 sequence (P29274 whole entry): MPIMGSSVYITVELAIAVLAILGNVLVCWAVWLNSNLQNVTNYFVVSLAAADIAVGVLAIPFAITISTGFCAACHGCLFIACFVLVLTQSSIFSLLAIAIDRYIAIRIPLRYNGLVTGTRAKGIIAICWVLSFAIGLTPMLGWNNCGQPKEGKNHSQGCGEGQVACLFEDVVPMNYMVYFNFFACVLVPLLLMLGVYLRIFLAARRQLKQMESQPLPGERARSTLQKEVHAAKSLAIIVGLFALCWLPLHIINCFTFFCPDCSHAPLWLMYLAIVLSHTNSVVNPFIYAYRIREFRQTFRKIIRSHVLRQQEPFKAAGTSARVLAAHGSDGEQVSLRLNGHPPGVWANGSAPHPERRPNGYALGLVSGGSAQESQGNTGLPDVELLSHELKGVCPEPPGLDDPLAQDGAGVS

In turn, `CCOc1ccc(-c2cc(NC(C)=O)nc(-c3ccc(OCC)cc3)n2)cc1` came in with a Ki at Adenosine receptor A3 of 40.2 nM. In addition, the results for the inhibition (in assay [1]; at Adenosine receptor A2a [2]; in assay [3]) were 1%, 2% and 12%, respectively.

For the molecule `COc1cccc(OC)c1-c1cc(NC(C)=O)nc(-c2c(OC)cccc2OC)n1`, the inhibition in assay [4] came out at 4%; in assay [1], 3%; at Adenosine receptor A2a [2], 1%; in assay [3], 4%.

Regarding `COc1ccc(OC)c(-c2cc(NC(C)=O)nc(-c3cc(OC)ccc3OC)n2)c1`, at Adenosine receptor A3, the Ki was 6.3 nM. Besides, the inhibition in assay [1] is 1%; on Adenosine receptor A2a [2] it was 17%; in assay [3], 4%.

For the molecule `COc1ccc(-c2cc(NC(C)=O)nc(-c3ccc(OC)cc3)n2)cc1`, the inhibition in assay [1] was determined as 2%; at Adenosine receptor A2a [2], 4%; in assay [3], 2%.

With `CC(=O)Nc1cc(-c2ccccc2)nc(-c2ccccc2)n1`, the inhibition in assay [1] was determined as 22%.

Consider `CC(=O)Nc1cc(-c2ccc(OC(F)(F)F)cc2)nc(-c2ccc(OC(F)(F)F)cc2)n1`, for which the affinity at Adenosine receptor A3 corresponds to a Ki of 389 nM. In addition, the inhibition in assay [1] was found to be 4%; on Adenosine receptor A2a [2], 1%; in assay [3], 8%.

As to `COc1ccccc1-c1cc(NC(C)=O)nc(-c2ccccc2OC)n1`, the inhibition worked out at 7% in assay [1], 15% at Adenosine receptor A2a [2] and 4% in assay [3].

In turn, `CC(=O)Nc1cc(-c2ccc3c(c2)OCO3)nc(-c2ccc3c(c2)OCO3)n1` yielded an inhibition in assay [1] of 6%. The molecule also gave an inhibition constant Ki on Adenosine receptor A1 of 17 nM.

`COc1cccc(-c2cc(NC(C)=O)nc(-c3cccc(OC)c3OC)n2)c1OC`: the figures for the Ki at Adenosine receptor A3, on Adenosine receptor A2b and on Adenosine receptor A2a [5] were 42.4 nM, 494 nM and 375 nM, respectively. Besides, the inhibition in assay [3] came out at 10%.

`COc1cc(-c2cc(NC(C)=O)nc(-c3cc(OC)c(OC)c(OC)c3)n2)cc(OC)c1OC`: the Ki at Adenosine receptor A3 is 26.1 nM. Also, the inhibition was determined as 1% in assay [1], 1% at Adenosine receptor A2a [2] and 14% in assay [3].

Molecule `COc1ccc(-c2cc(NC(C)=O)nc(-c3ccc(OC)c(OC)c3)n2)cc1OC` displayed an inhibition constant Ki on Adenosine receptor A3 of 5.2 nM. Moreover, the inhibition in assay [1] amounted to 2%; on Adenosine receptor A2a [2] it was 5%; in assay [3], 10%.

With `COc1cccc(-c2cc(NC(C)=O)nc(-c3cccc(OC)c3)n2)c1`, the Ki stood at 2.8 nM at Adenosine receptor A3, 67.5 nM on Adenosine receptor A2b, 49.4 nM at Adenosine receptor A2a [5] and 22.6 nM on Adenosine receptor A1.

`COc1ccc(/C=C/c2cc(NC(C)=O)nc(/C=C/c3ccc(OC)cc3)n2)cc1`: the inhibitory constant (Ki) on Adenosine receptor A3 was determined as 513 nM. Further, the inhibition worked out at 2% in assay [1], 13% on Adenosine receptor A2a [2] and 16% in assay [3].

Molecule `COc1cc(OC)cc(-c2cc(NC(C)=O)nc(-c3cc(OC)cc(OC)c3)n2)c1` came in with a Ki on Adenosine receptor A3 of 55 nM. Also, the inhibition in assay [1] was 1%; on Adenosine receptor A2a [2] it was 3%; in assay [3] it was 15%.

With `COc1ccc(-c2cc(NC(C)=O)nc(-c3ccc(OC)cc3OC)n2)c(OC)c1`, the inhibition is 7% in assay [1], 10% at Adenosine receptor A2a [2] and 3% in assay [3].
